This excerpt belongs to a sample that is enriched for hits.
H69AR growth 86K: blocks growth of human H69AR lung tumor cells; H69AR lung tumor viability, ATP luminescence, 72 h; hits give low values; viability, % at 10 µM; AID 598; 6% of 85,000 active;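 active means viability at or below 40%; inactive means viability above 40%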;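 further: multidrug resistant small cell line overexpressing MRP-1 efflux transporter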
PTEN del growth: growth suppressors of cells with PTEN tumor suppressor deletion | HCT116 PTEN-null viability, CellTiter-Glo, 60 h; hits give low values | viability, % at 10 µM | 1.2% of 140,000 active | AID 827;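 active means viability at or below a set limit, 4 SD under the median of all tested compounds, cut at about 3.7% in these data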;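 further: PTEN knockout HCT116 line with beta catenin targeted HCT116 as companion control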
HUVEC prolif 384: inhibitors of human endothelial cell proliferation | 1.1% of 86,000 active | HUVEC proliferation, CellTiter-Glo luminescence, 72 h; hits give low values | viability, % at 10 µM (by protocol);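 active means viability at or below 30%; inactive means viability above 30%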
bCat KO growth: beta-catenin-lacking colon tumor cell growth suppression | HCT116 beta-catenin knockout viability, CellTiter-Glo, 60 h; hits give low values | viability, % at 10 µM | 1.5% of 140,000 active | AID 818;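 active means viability at or under a set limit, the compound median less 4 SD, cut at about 6% in these data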
Lung fibro prol: blocks proliferation of human lung fibroblasts; 1.1% of 85,000 active; viability, % at 10 µM; LL 47 human lung fibroblast viability, ATP luminescence; hits give low values;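 active means viability at or below 50% in the single dose screen; inactive means viability above 50%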;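 further: compound exposure lasted 72 h before the ATP readout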
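Test system: LL 47 human lung fibroblasts / Quantity: 1,150 cells in each well / Medium: IMEM growth medium with 15% fetal bovine serum / Incubation: 72 h compound exposure at 37 °C after overnight plating / Detection: CellTiter-Glo luminescence measuring cellular ATP / Read-out: % viability versus median cells-only luminescence / Benchmarks: cell-only wells, no compound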
Of the large screens only hits and unclear results are named; the others gave an inactive call.

Cc1nnc(SCC(=O)Nc2ccccc2C(=O)NC2CC2)s1	none (no result: H69AR growth 86K, HUVEC prolif 384, Lung fibro prol)
c1ccc(Cn2ncc3c(NCc4ccco4)ncnc32)cc1	none
CCc1c(C)nc2ncnn2c1NCCc1ccc(OC)cc1	H69AR growth 86K 12.6
Cc1cc(NC(=O)CN2CC(C)OC(C)C2)n(-c2nc3ccccc3s2)n1 (configuration not stated)	none
Clc1ccc(Cc2nc(-c3cccnc3)no2)cc1	none (no result: H69AR growth 86K, HUVEC prolif 384, Lung fibro prol)
N#Cc1cnn(-c2ncnc3sc4c(c23)CCCC4)c1N	none (no result: H69AR growth 86K, HUVEC prolif 384, Lung fibro prol)
CNC(=O)c1ccc(-c2sc3nc(N4CCOCC4)c4c(c3c2N)CCCC4)o1	H69AR growth 86K 21
CC(C)C1N=C(c2ccc3c(c2)OCO3)CC(c2ccccc2O)N1 (configuration not stated)	H69AR growth 86K 2.1, bCat KO growth 5.8
O=C(Nc1nc(-c2ccccn2)cs1)C1COc2ccccc2O1 (configuration not stated)	Lung fibro prol 44
Cc1ccc2c(c1)c(=O)c1c3n2CCN(C(=O)CCl)C3CC1 (configuration not stated)	H69AR growth 86K 1.5, HUVEC prolif 384 8.9, Lung fibro prol 2.0
Cc1cc(C)cc(NC(N)=S)c1	none (no result: H69AR growth 86K, HUVEC prolif 384, Lung fibro prol)
CC(Oc1ccc(Cl)cc1)C(=O)NNC(=S)NC(=O)c1ccco1 (configuration not stated)	none (no result: H69AR growth 86K, HUVEC prolif 384, Lung fibro prol)
CCCN1Cc2cccc(C(=O)Nc3ccc(N4CCN(CC)CC4)cc3)c2C1=O	H69AR growth 86K 22 (no result: PTEN del growth, bCat KO growth)
O=C(c1ccc(Cl)c(S(=O)(=O)NCc2ccccc2)c1)N1CCN(c2ccccn2)CC1	H69AR growth 86K 21 (no result: PTEN del growth)
O=C(Cc1c(F)cccc1Cl)NCC1CCCO1 (configuration not stated)	none
COc1ccc(C2C(C(=O)O)CCC(=O)N2c2ccc(OC)cc2)cc1 (configuration not stated)	none
Cc1ccc2cc(CN(CCN3CCCC3)C(=O)Nc3ccccc3)c(=O)[nH]c2c1C	none
O=C(Cn1cnc2sc(-c3ccccc3)cc2c1=O)NCCc1ccccc1	H69AR growth 86K 26
Cc1ccc(-n2nc3ccc(NC(=O)/C=C/c4ccco4)cc3n2)cc1	none (no result: H69AR growth 86K, HUVEC prolif 384, Lung fibro prol)
Cc1cc(C)n(CC(=O)NCc2cc(-c3nn(C)c(=O)c4ccccc34)ccc2C)n1	H69AR growth 86K 30.2
COc1ccc([N+](=O)[O-])cc1NC(=O)C(C)Sc1nc(C)c(C)c(C)n1 (configuration not stated)	none (no result: H69AR growth 86K, HUVEC prolif 384, Lung fibro prol)
COCc1cc(=O)[nH]c(Nc2nc3ccc(C)cc3o2)n1	H69AR growth 86K 21, Lung fibro prol 5.2
CCOC(=O)N1CCC(NC(=O)c2cc3c(C)nc4ccccc4c3o2)CC1	none
COc1ccc(/C=C2\COc3ccccc3C2=O)cc1OC	PTEN del growth 1.1, bCat KO growth 1.6 (no result: H69AR growth 86K, HUVEC prolif 384, Lung fibro prol)
CCOC(=O)Cn1c(=O)oc2cc(S(=O)(=O)NCCc3ccc(OCC)c(OCC)c3)ccc21	none
Oc1ccccc1CN1CCC(C(O)(c2ccccc2)c2ccccc2)CC1	none (no result: H69AR growth 86K, HUVEC prolif 384, Lung fibro prol)
c1ccc(-c2noc(-c3ccc4c(c3)OCO4)n2)nc1	H69AR growth 86K 23.3, HUVEC prolif 384 29.3
CC(C)(C)N1C(=O)Cc2c1nc(N)c1c(N)nc(N3CCCCC3CO)c(C#N)c21 (configuration not stated)	H69AR growth 86K 20.4
O=C(CSc1cccc2cccnc12)N1CCCC1	H69AR growth 86K 0.0, Lung fibro prol 18
CCOC(=O)c1cc2occc2n1CC(=O)N1CCCc2ccccc21	none
CCn1c2ccccc2c2cc(/C=N/n3cnnc3)ccc21	none
CC1=C(C)CS(=O)N(S(=O)(=O)c2ccc(Cl)cc2)C1 (configuration not stated)	Lung fibro prol 47.2
CC(C)(C)c1nnc2sc(SCCN3C(=O)c4ccccc4C3=O)nn2c1=O	none
C=CCn1c(C)cc(C(=O)Cn2ncc(Cl)c(Cl)c2=O)c1C	PTEN del growth 1.4, bCat KO growth 1.7 (no result: H69AR growth 86K, HUVEC prolif 384, Lung fibro prol)
COc1cccc(C2=CC(c3ccc(N(C)C)cc3)n3nnnc3N2)c1 (configuration not stated)	H69AR growth 86K 14.9
O=C(Nc1ccc(F)cc1)N(CCCN1CCOCC1)Cc1cc2cc3c(cc2[nH]c1=O)OCCO3	none
COc1ccc(Cn2c(=O)[nH]c3cc(C(=O)Nc4ccc(N5CCN(C)CC5)cc4)ccc32)cc1	none (no result: H69AR growth 86K, HUVEC prolif 384, Lung fibro prol)
CCOc1cccc(/C=N/Nc2ccc(S(=O)(=O)N(CC)CC)cn2)c1O	PTEN del growth 2.8, bCat KO growth 3.8 (no result: H69AR growth 86K, HUVEC prolif 384, Lung fibro prol)
Cc1cc(/C=C2\SC(=Nc3ccc(F)cc3)NC2=O)c(C)n1-c1ccc(S(N)(=O)=O)cc1	PTEN del growth 2.8 (no result: H69AR growth 86K, HUVEC prolif 384, Lung fibro prol)
